The target of experiment [1] is T1, human FXIIa (Homo sapiens, UniProt P00748).
T1 sequence (P00748 20-615): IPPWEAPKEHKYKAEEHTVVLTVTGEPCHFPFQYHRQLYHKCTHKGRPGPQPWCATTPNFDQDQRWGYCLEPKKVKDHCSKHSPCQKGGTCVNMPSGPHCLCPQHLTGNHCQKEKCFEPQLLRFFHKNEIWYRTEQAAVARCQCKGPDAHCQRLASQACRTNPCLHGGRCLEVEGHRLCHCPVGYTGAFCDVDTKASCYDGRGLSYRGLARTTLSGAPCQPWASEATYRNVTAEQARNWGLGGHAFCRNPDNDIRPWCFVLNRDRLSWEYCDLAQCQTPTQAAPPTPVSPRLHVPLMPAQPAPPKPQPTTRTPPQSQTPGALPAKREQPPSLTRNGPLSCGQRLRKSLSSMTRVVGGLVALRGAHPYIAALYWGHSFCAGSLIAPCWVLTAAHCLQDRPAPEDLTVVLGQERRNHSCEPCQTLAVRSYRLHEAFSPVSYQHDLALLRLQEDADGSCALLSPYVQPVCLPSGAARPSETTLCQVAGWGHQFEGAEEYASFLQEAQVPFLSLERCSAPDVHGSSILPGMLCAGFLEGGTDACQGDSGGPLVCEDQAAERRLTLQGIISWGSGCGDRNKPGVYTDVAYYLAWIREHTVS
Put plainly: Inhibition of FXIIa-mediated activation of FXI to FXIa. The experiment is classed as biochemical. The method, boiled down: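 Zymogen FXI (4 μM as added), human FXIIa (200 nM as added) and test compound (1000–0.32 μM as added) were combined in Tris-HCl pH 7.4 at 37 °C. After 5 min, S-2366 (stock 6.9 mM) was added. The FXIa generated was measured as the initial A405 rate. A logistic fit of relative residual activity gave IC50 and efficacy.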

Experiment [2] deals with human plasmin (Homo sapiens, UniProt P00747). Nature of the experiment: Inhibition of plasmin, chromogenic substrate hydrolysis assay. Type of experiment: biochemical. The method, boiled down:
(§1)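 Human plasmin at about 20 nM with Spectrozyme PL at 50 μM in-well (set from KM), in pH 7.4 Tris-HCl with NaCl, 2.5 mM CaCl2, 0.1% PEG8000 and 0.02% Tween80. Residual activity was measured at several test compound concentrations, and a logistic fit gave IC50, efficacy and Hill slope.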

Experiment [3] concerns human plasmin. The experiment is described as above. Type of experiment: biochemical. The conditions noted are these: ratio of IC50 values. A digest of the protocol: as §1
The next experiment has as its system thrombin. Nature of the experiment: Inhibition of thrombin, chromogenic substrate hydrolysis assay. Type of experiment: biochemical, human. The conditions noted are these: ratio of IC50 values. A digest of the protocol: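 Thrombin at about 6 nM with Spectrozyme TH at 50 μM (in-well), in pH 7.4 Tris-HCl buffer with NaCl, CaCl2, PEG8000 and Tween80. Substrate level was set from its KM. Residual activity was measured across several test compound concentrations, and a logistic fit of concentration-dependent inhibition gave IC50, efficacy and Hill slope.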

Experiment [4] concerns bovine α-chymotrypsin. Nature of the experiment: Inhibition of chymotrypsin, chromogenic substrate hydrolysis assay. The conditions noted are these: ratio of IC50 values. Type of experiment: biochemical. A digest of the protocol:
(§2)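 Bovine α-chymotrypsin at 500 ng/mL with N-succinyl-Ala-Ala-Pro-Phe-p-nitroanilide at 910 μM in-well (from KM), in pH 7.4 Tris-HCl with NaCl, CaCl2, PEG8000 and Tween80. Residual activity was measured over several test compound concentrations, with logistic fitting for IC50 where inhibition was concentration-dependent.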

Experiment [5] deals with bovine α-chymotrypsin (Bos taurus, UniProt P00766, DEL14-15/DEL147-148). The description is as above. The experiment is classed as biochemical. A digest of the protocol: as §2
Experiment [6] addresses T2, FVIIa/tissue factor (Homo sapiens, UniProt P08709).
T2 sequence (P08709 61-466): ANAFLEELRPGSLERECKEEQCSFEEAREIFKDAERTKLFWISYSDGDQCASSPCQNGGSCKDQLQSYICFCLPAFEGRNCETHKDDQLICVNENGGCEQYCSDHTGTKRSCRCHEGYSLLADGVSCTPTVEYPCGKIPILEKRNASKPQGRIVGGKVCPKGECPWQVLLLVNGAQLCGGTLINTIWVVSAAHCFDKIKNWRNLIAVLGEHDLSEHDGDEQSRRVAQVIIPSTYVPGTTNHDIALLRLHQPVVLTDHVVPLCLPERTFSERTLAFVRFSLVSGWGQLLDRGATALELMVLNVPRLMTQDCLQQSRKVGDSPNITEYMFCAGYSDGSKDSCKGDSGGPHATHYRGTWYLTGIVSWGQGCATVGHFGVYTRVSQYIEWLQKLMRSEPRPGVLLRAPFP
Put plainly: Inhibition of FVIIa/tissue factor, chromogenic substrate hydrolysis assay. The experiment is classed as biochemical. A digest of the protocol: (§3)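 FVIIa/tissue factor: enzyme about 8 nM with Spectrozyme VIIa at 1000 μM in-well, chosen from KM. Buffer was pH 7.4 Tris-HCl with NaCl, 2.5 mM CaCl2, 0.1% PEG8000 and 0.02% Tween80. Residual chromogenic activity was measured at several test compound concentrations, and a logistic fit gave IC50 where inhibition was concentration-dependent.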

In experiment [7] the test system is FVIIa/tissue factor. Described as above. Type of experiment: biochemical, human. The conditions noted are these: ratio of IC50 values. A digest of the protocol: as §3
The test system of experiment [8] is FIXa. Nature of the experiment: Inhibition of FIXa, chromogenic substrate hydrolysis assay. The experiment is classed as biochemical, human. The conditions noted are these: ratio of IC50 values. A digest of the protocol: (§4)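 FIXa assay: about 89 nM enzyme and 850 μM Spectrozyme FIXa (in-well, level set from KM), in pH 7.4 Tris-HCl with NaCl, CaCl2, PEG8000 and Tween80. Residual activity was measured at several test compound concentrations and fitted with a logistic equation for IC50 where inhibition was concentration-dependent.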

Experiment [9] addresses FIXa (Homo sapiens, UniProt P00740, DEL192-226). The description is as above. The experiment is classed as biochemical. A digest of the protocol:
as §4

In experiment [10] the target is human plasma kallikrein (Homo sapiens, UniProt P03952). Nature of the experiment: Inhibition of plasma kallikrein, chromogenic substrate hydrolysis assay. The experiment is classed as biochemical. The method, boiled down:
(§5)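 Human plasma kallikrein was used at about 3 nM with Spectrozyme PK at 100 μM (in-well, set from KM), in pH 7.4 Tris-HCl with NaCl, CaCl2, PEG8000 and Tween80. Residual activity was measured at several test compound concentrations; IC50 was fitted by logistic equation where inhibition was concentration-dependent.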

In experiment [11] the test system is human plasma kallikrein. Described as above. Type of experiment: biochemical. The conditions noted are these: ratio of IC50 values. The method, boiled down: as §5
For experiment [12], the target named is T1, human FXIIa. Put plainly: Direct inhibition of human FXIIa, chromogenic substrate hydrolysis assay. The conditions noted are these: human FXIIa, pH 7.4, 37 °C; ± 1 S.E. Type of experiment: biochemical. A digest of the protocol: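 Human FXIIa (stock 200 nM) was preincubated for 5 min with test compound or vehicle in Tris-HCl pH 7.4 with NaCl, 2.5 mM CaCl2, 0.1% PEG8000 and 0.02% Tween80 at 37 °C. Spectrozyme FXIIa (stock 5 mM) was then added. Twelve in-well concentrations (500–0.0025 μM) were tested. Residual activity was taken from the initial A405 rate, and a logistic fit gave IC50, efficacy and Hill slope (±1 S.E.).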

Each structure is given as a SMILES string.

Chain of human plasmin (Homo sapiens, UniProt P00747) (P00747 97-810): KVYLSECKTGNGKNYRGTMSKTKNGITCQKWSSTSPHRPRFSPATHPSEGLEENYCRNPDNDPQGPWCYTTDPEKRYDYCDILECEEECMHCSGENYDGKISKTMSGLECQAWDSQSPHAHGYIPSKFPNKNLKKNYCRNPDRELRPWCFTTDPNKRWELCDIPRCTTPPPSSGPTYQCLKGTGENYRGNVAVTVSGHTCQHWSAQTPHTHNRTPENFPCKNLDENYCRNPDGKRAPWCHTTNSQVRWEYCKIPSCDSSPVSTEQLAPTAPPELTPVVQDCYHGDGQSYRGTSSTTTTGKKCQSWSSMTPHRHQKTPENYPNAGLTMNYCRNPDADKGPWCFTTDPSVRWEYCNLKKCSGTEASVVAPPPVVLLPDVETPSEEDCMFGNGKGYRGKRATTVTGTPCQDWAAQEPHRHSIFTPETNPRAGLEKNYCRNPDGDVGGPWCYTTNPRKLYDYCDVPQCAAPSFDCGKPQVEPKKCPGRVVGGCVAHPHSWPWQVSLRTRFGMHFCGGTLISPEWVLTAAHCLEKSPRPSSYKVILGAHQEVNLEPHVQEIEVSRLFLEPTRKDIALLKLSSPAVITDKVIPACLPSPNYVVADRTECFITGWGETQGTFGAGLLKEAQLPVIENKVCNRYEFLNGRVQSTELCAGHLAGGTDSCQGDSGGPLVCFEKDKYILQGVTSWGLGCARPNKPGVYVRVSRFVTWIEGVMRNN
Chain of human plasma kallikrein (Homo sapiens, UniProt P03952) (P03952 20-638): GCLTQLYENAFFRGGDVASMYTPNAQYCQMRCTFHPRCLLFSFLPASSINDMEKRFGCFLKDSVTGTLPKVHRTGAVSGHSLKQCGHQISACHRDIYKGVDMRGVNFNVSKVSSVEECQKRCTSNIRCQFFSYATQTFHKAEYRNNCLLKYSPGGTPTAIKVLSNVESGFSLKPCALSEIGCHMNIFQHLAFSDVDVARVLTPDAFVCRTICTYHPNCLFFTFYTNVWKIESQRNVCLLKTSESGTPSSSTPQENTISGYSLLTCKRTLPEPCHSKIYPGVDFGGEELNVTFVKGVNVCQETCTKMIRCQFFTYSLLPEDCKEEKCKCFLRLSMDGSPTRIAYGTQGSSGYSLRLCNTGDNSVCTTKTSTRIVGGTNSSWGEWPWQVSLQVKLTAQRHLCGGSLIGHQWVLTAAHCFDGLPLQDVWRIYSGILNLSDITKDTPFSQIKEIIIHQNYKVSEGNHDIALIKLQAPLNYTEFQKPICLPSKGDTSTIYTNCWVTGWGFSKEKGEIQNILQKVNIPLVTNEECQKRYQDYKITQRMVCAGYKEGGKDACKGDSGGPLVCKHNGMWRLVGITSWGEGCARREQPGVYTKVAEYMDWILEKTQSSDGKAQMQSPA

The term IC50 denotes the midpoint of a concentration-inhibition curve. A high value points to weaker potency in that assay. As to `COC(=O)c1nc(N)n(C(=O)c2ccc(C(C)(C)C)cc2)n1` [Inhibitor 1, Methyl 5-amino-1-(4-(tert-butyl)benzoyl)-1H-1,2,4-triazole-3-carboxylate], the IC50 at human FXIIa [1] is roughly 2 µM; against human plasmin [2], 83.2 ± 37 µM; on bovine α-chymotrypsin [5], greater than 1000 µM; against FVIIa/tissue factor [6], greater than 1000 µM; against FIXa [9] it was greater than 1000 µM; on human plasma kallikrein [10] it was greater than 500 µM. The “efficacy of FXIIa inhibition using the macromolecule substrate FXI” value at human FXIIa [1] (residual FXIa activity by S-2366, pH 7.4, 37 °C) is given as ~ 41%. Moreover, the “DeltaY (efficacy of inhibition)” value at human plasmin [2] (Plasmin) was 25 ± 12%. For the same compound, the “HS (Hill slope)” value on human plasmin [2] (Plasmin) is listed as 1.4 ± 1.6; on human FXIIa [12], 1.7 ± 0.4. For the same compound, the “selectivity index to human FXIIa over plasmin” value in the experiment on human plasmin [3] turned out to be 756 fold. Also, the “selectivity index to human FXIIa over thrombin” value in the experiment with thrombin was 2137 fold. In the experiment with bovine α-chymotrypsin [4], the “selectivity to FXIIa over α-chymotrypsin” value is “at least 4545 fold”. In the experiment on FVIIa/tissue factor [7], the “selectivity to FXIIa over FVIIa/TF” value was “at least 4545 fold”. Besides, in the experiment with FIXa [8], the “selectivity to FXIIa over FIXa” value is “at least 4545 fold”. In the experiment on human plasma kallikrein [11], the “selectivity to FXIIa over plasma kallikrein” value is listed as “at least 4545 fold”.

These data come from publication PMC10249145 (Cardiovascular & hematological agents in medicinal chemistry, 2023).
